The record followed here is ChEMBL document CHEMBL3124767, “Synthesis, biological evaluation and molecular modelling studies of 4-anilinoquinazoline derivatives as protein kinase inhibitors” (Bioorg Med Chem, 2014).

Assay [1] can be described thus: Inhibition of CK1 delta/epsilon in pig brain using RRKHAAIGpSAYSITA as substrate by scintillation counting in presence of [gamma-33P]ATP. Further details: species or system Sus scrofa.
Assay [2] addresses Dual specificity tyrosine-phosphorylation-regulated kinase 1A (Rattus norvegicus, UniProt Q63470). Nature of the assay: Inhibition of rat recombinant GST-fused DYRK1A expressed in Escherichia coli using KKISGRLSPIMTEQ as substrate by scintillation counting in presence of [gamma-33P]ATP.
The target of assay [3] is Glycogen synthase kinase-3 (Sus scrofa, UniProt B2LUN4+I6LNT8). The experiment in a line: Inhibition of GSK3 alpha/beta in pig brain using YRRAAVPPSPSLSRHSSPHQpSEDEEE as substrate by scintillation counting in presence of [gamma-33P]ATP. Put shortly: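 Native GSK-3α/β from porcine brain, run in triplicate in buffer A (10 mM MgCl2, 1 mM EGTA, 1 mM DTT, 25 mM Tris–HCl pH 7.5, 50 µg heparin/mL) with GS-1 peptide substrate and 15 µM [γ-33P]ATP final, 30 min at 30 °C; spotted on P81 phosphocellulose, acid-washed, counted. Single 10 µM screen, then dose–response (usually 0.01–10 µM) for IC50; blank-subtracted, % of uninhibited activity.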

In assay [4] the target is Cyclin-dependent kinase 5/CDK5 activator 1 (Homo sapiens, UniProt Q00535). Nature of the assay: inhibition of human recombinant CDK5/p25 using histone H1 as substrate by scintillation counting in presence of [gamma-33P]ATP. In kind it is protein-complex assay. Put shortly: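 Human recombinant CDK5/p25 in buffer A (Tris-HCl pH 7.5, MgCl2, EGTA, DTT, heparin) with 1 mg/mL histone H1 and 15 µM [γ-33P]ATP. Run 30 min at 30 °C in triplicate. P81 filter binding, phosphoric acid washes, scintillation counting. Activity is % of maximal after blank subtraction. Compounds screened at 10 µM; IC50 from dose-response curves.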

Assay [5] deals with Dual specificity protein kinase CLK1 (Homo sapiens, UniProt P49759). The experiment in a line: Inhibition of human recombinant GST-fused CLK1 expressed in Escherichia coli using GRSRSRSRSRSR as substrate. Summed up:
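GST-tagged human CLK1 made in E. coli. Buffer A (MgCl2, EGTA, DTT, 25 mM Tris-HCl pH 7.5, heparin) with 0.15 mg BSA/mL, RS peptide substrate at 1 µg/assay, 15 µM final ATP. Run 30 min at 30 °C in triplicate. Activity is given as % of the no-inhibitor maximum after blank subtraction. Compounds screened at 10 µM; IC50 from dose-response curves (usually 0.01–10 µM).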

Sequence of Cyclin-dependent kinase 5/CDK5 activator 1 (Q00535 whole entry): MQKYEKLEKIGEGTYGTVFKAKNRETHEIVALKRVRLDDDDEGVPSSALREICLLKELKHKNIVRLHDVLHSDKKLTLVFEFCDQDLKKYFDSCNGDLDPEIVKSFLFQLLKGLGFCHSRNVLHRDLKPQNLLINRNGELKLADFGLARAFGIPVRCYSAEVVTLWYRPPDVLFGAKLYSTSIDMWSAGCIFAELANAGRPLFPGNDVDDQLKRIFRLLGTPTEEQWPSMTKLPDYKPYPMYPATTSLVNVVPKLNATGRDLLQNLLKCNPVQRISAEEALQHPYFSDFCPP
Sequence of Cyclin-dependent kinase 5/CDK5 activator 1 (Q15078 whole entry, further chain): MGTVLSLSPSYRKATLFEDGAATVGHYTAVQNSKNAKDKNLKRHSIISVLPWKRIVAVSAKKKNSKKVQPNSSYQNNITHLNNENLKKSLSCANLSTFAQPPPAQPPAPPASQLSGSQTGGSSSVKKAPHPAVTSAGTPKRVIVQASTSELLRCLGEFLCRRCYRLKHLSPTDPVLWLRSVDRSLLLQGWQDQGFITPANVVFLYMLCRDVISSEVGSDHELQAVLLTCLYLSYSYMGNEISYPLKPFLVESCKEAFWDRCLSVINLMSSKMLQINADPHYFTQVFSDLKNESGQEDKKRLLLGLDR
Sequence of Dual specificity protein kinase CLK1 (P49759 whole entry, the tested form may be a part): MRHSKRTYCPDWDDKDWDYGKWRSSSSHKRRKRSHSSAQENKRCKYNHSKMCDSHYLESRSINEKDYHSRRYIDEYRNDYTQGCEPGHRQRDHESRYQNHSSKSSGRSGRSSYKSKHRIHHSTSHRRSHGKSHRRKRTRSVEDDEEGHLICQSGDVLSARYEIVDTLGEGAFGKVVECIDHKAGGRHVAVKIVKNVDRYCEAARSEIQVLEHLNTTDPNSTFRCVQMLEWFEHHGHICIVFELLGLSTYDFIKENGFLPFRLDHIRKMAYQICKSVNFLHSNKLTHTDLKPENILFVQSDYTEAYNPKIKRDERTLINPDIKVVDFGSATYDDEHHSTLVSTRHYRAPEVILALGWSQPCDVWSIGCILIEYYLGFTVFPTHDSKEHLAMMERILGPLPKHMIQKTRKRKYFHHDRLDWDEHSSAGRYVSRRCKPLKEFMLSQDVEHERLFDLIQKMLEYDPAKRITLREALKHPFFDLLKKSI

Turning to `COc1cc2ncnc(Nc3ccc(F)c(Cl)c3)c2cc1OC`, the IC50 in assay [1] is greater than 10 µM; in assay [2] it was greater than 10 µM; in assay [3] it was greater than 10 µM; in assay [4], greater than 10 µM; in assay [5], 7.6 µM.
For `COc1ccc(Nc2ncnc3cc(OC)c(OC)cc23)cc1OC`, the IC50 was greater than 10 µM in assay [1]; no less than 10 µM in assay [2]; 3 µM in assay [3]; greater than 10 µM in assay [4]; 1.5 µM in assay [5].
As to `COc1cc2ncnc(Nc3ccc(C)c(C)c3)c2cc1OC`, the IC50 in assay [1], in assay [2], in assay [3], in assay [4] and in assay [5] was greater than 10 µM in each case.
With `COc1cc2ncnc(Nc3cccc(C(F)(F)F)c3)c2cc1OC`, the IC50 in assay [1], in assay [2], in assay [3], in assay [4] and in assay [5] was greater than 10 µM throughout.
Turning to `COc1cc2ncnc(Nc3ccc(OC(F)(F)F)cc3)c2cc1OC`, the IC50 in assay [1], in assay [2], in assay [3], in assay [4] and in assay [5] was greater than 10 µM in each case.
For the molecule `COc1cc2ncnc(Nc3ccc(C(F)(F)F)cc3)c2cc1OC`, the IC50 in assay [1], in assay [2], in assay [3], in assay [4] and in assay [5] was greater than 10 µM throughout.
Regarding `O=C1Nc2cc(Br)ccc2/C1=C1/Nc2ccccc2/C1=N\O` [6BIO], the IC50 in assay [5] stood at 2.1 µM.
For the molecule `COc1ccc(Nc2ncnc3cc(OC)c(OC)cc23)cc1`, the IC50 in assay [1], in assay [2], in assay [3], in assay [4] and in assay [5] was greater than 10 µM throughout.
Take `COc1cc2ncnc(Nc3ccc(C(C)=O)cc3)c2cc1OC`: the IC50 in assay [1] was greater than 10 µM; in assay [2], greater than 10 µM; in assay [3], greater than 10 µM; in assay [4], greater than 10 µM; in assay [5], no less than 10 µM.
Take `COc1cc2ncnc(Nc3ccccc3)c2cc1OC`: the IC50 is greater than 10 µM in assay [1]; greater than 10 µM in assay [2]; greater than 10 µM in assay [3]; greater than 10 µM in assay [4]; no less than 10 µM in assay [5].
`COc1cc2ncnc(Nc3ccc(NC(C)=O)cc3)c2cc1OC`: the IC50 in assay [1], in assay [2], in assay [3], in assay [4] and in assay [5] was greater than 10 µM in each case.

For orientation: IC50 means the concentration that gives 50% inhibition.
